Experimental data from ChEMBL document CHEMBL1151874, “Design and synthesis of novel hybrid benzamide-peptide histone deacetylase inhibitors” (Bioorg Med Chem Lett, 2009).
Active and inactive are the calls of the source. The calls are words filed in the database; no cut-off is given here. Non-standard residues stand in square brackets, D forms with d. Residues, ends and D or L forms follow the SMILES beside them. *: point of attachment. Asu = N[C@@H](CCCCCC(=O)O)C(=O)O; NH(2-NH2-phenyl) = Nc1ccccc1N*

Experiments:
Histone deacetylase 3 = Histone deacetylase 3 (Homo sapiens, UniProt O15379); experiment: Inhibition of human recombinant HDAC3
Method in brief: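 Recombinant human HDAC1 or HDAC3 enzyme inhibition assay. IC50 values are means of two experiments, with standard error reported.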

Histone deacetylase 1 = Histone deacetylase 1 (Homo sapiens, UniProt Q13547); experiment: Inhibition of human recombinant HDAC1
Method in brief: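 Enzyme source: recombinant human HDAC1. IC50 reported as mean of two experiments with standard error.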

[1] = biological target: Histone deacetylase (Homo sapiens) (UniProt Q13547+O15379+Q9UBN7+Q92769+Q9UQL6+Q8WUI4+Q9BY41+Q96DB2+P56524+Q9UKV0+Q969S8); experiment: Inhibition of HDAC in human GM15850 cells assessed as effect on histone H3 acetylation at 20 uM after 48 hrs by Western blot analysis; format: cell-based
Method in brief: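 Human lymphoblastoid line GM15850 exposed to compound at 20 µM for 48 h; endogenous histone H3 acetylation judged by western blot.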

[2] = Inhibition of Eimeria tenella HDAC1 assessed as [3H]acetate release by scintillation counting
Homo sapiens = species on record: Homo sapiens; experiment: Selectivity ratio of IC50 for human recombinant HDAC1 to IC50 for human recombinant HDAC3

Histone deacetylase 3, sequence (O15379 whole entry): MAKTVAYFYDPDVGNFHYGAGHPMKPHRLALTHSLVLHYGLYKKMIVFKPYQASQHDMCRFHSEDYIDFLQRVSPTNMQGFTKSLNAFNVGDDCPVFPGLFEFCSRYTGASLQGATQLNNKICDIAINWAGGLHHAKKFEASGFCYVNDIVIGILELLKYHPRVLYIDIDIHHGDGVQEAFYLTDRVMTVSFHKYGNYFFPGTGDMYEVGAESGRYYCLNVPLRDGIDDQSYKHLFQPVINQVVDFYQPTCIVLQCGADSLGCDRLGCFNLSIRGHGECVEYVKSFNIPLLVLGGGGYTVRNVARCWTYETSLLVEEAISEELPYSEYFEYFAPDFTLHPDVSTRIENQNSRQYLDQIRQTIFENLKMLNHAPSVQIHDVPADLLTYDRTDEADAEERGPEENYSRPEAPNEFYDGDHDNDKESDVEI
Histone deacetylase 1, sequence (Q13547 whole entry): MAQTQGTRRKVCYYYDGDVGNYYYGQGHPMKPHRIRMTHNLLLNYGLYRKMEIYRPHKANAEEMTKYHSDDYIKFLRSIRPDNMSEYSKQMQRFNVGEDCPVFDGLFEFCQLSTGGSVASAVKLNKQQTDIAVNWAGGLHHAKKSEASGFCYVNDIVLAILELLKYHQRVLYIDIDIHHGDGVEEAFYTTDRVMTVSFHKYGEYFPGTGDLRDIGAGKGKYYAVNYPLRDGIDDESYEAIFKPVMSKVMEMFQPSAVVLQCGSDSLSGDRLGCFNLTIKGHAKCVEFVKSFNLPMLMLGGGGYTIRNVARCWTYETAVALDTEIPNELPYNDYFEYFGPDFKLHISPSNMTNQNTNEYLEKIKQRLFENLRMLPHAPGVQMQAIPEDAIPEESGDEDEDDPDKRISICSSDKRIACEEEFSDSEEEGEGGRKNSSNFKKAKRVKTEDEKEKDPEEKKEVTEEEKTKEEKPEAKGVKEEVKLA

Row | IC50 (Histone deacetylase 3) [µM] | IC50 (Histone deacetylase 1) [µM] | Activity [1] | Ratio IC50 (Homo sapiens) | SMILES | IC50 [2] [µM]
1 | 3.4 | 7.3 | – | – | Nc1ccccc1NC(=O)CCCCC[C@H](NC(=O)[C@@H]1CCCN1C(=O)[C@@H](N)Cc1ccccc1)C(=O)Nc1ccccc1N | –
2 | 4.3 | 83.9 | Active | 19 | Cc1ccc(C(=O)NCC(=O)NCCC(=O)Nc2ccccc2N)cc1 | –
3 | 2.2 | 9.2 | – | – | Cc1ccc(C(=O)N[C@@H](CCCN=C(N)N)C(=O)NCCC(=O)Nc2ccccc2N)cc1 | –

The remaining lines, values behind:

Row | SMILES | IC50 (Histone deacetylase 3) [µM] | IC50 (Histone deacetylase 1) [µM] | Activity [1] | Ratio IC50 (Homo sapiens) | IC50 [2] [µM]
4 | N=C(N)NCCC[C@@H]1NC(=O)CNC(=O)[C@H](CCCCCC(=O)Nc2ccccc2N)NC(=O)CNC1=O (cyclo([Asu](NH(2-NH2-phenyl))GRG)) | – | – | Active | – | –
5 | CCC(=O)CCCCC[C@@H]1NC(=O)[C@H]2CCCCN2C(=O)[C@H]([C@@H](C)CC)NC(=O)[C@H](Cc2cn(OC)c3ccccc23)NC1=O [APICIDIN] | – | – | – | – | 0.004
6 | N=C(N)NCCC[C@H](N)C(=O)NCC(=O)N[C@@H](CCCCCC(=O)Nc1ccccc1N)C(=O)Nc1ccccc1N | 1.3 | 4.7 | Active | – | –
7 | Nc1ccccc1NC(=O)CCCCC[C@H](NC(=O)[C@H]1CCCN1C(=O)[C@@H](N)Cc1ccccc1)C(=O)N[C@@H](Cc1ccccc1)C(=O)O | 27.2 | 84.2 | – | – | –
8 | Nc1ccccc1NC(=O)CCCCC[C@@H]1NC(=O)[C@H]2CCCN2C(=O)[C@H](Cc2ccccc2)NC(=O)[C@H](Cc2ccccc2)NC1=O | 5.6 | 20.5 | – | – | –
